In the library only some 2.3% were active in any assay of this set; here they are far more common.
STEP inh: blocks human striatal-enriched tyrosine phosphatase. P54829. recombinant STEP, OMFP fluorogenic substrate, fluorescence. inhibition, % at 20 µM. hit rate 0.25% among 360,000. AID 588621;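 active = inhibition at 20 µM, scaled per plate between control wells, above about 37%, limit read from the data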
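Test system: STEP tyrosine phosphatase / Reagent: OMFP at 25 µM / Doses: 20 µM, 1% DMSO / Read-out: percent inhibition scaled to no-enzyme and uninhibited-enzyme controls, plate-pattern corrected / Detection: FITC-channel fluorescence of OMFP product / Medium: Bis-Tris buffer pH 6.0, 2.5 mM DTT, 0.005% Tween 20 / Schedule: 20 min at room temperature, dark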
LMPTP block: LMPTP (human) inhibition. inhibition, % at 20 µM. P24666. AID 651560. recombinant LMPTP-A, OMFP fluorogenic substrate, fluorescence intensity. hit rate 0.22% among 360,000;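 active = compounds that cut the enzyme signal by at least half of the control window in the single-dose screen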
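Assay system: LMPTP-A phosphatase enzyme | Input: 0.625 nM enzyme | Also added: Fluorogenic phosphatase substrate OMFP at 400 µM final | Compound dosing: One test concentration per compound, 20 µM, with 3% DMSO overall | Schedule: 50 min enzyme reaction at room temperature, protected from light | Signal: Fluorescence intensity | Benchmarks: no-enzyme and uninhibited controls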
SUMO1 PPI mod: modulators of human SUMO1-mediated protein-protein interactions; SUMO1 binding to a labelled peptide, TR-FRET, 1 h; inhibition, % at 20 µM; hit rate 0.33% among 360,000; in the data active = inhibition above about 37%
DNMT1 block: blocks human DNA methyltransferase DNMT1; inhibition (reported as % activation of signal), % at 10 µM; DNMT1 molecular beacon, Hinp1I cleavage, fluorescence; AID 588458; hit rate 0.83% among 360,000; P26358; in the data active = inhibition above about 50%
Rpn11 inh: Rpn11 (human) deubiquitinase inhibition; inhibition, % at 20 µM; human 26S proteasome, Ub4-pepOG fluorescence polarization; 20S core pre-blocked with epoxomicin; AID 588493; O00487; hit rate 0.59% among 360,000;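 active = inhibition at 20 µM, scaled to each plate's controls, above about 33%, limit read from the data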
Scp-1 inhibitor: blocks human Scp-1 phosphatase activity. Q9GZU7. Recombinant Scp1, phosphopeptide, malachite green phosphate absorbance. inhibition, % at 20 µM. hit rate 0.88% among 340,000;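 active = inhibition above about 50% at 20 µM, limit read from the data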
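Material: truncated SCP-1 phosphatase (76-261aa) / Buffer or medium: 50 mM Tris acetate pH 5.5, 0.005% Tween-20, 10 mM MgCl2 / Compound dosing: one concentration, 20 µM, with 1.0% DMSO / Incubation: 45 min room-temperature reaction, 5 min colour, 30 min stabiliser / Detection: colorimetric free-phosphate detection, absorbance 630 nm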
Of the large screens only hits and unclear results are named; the others gave an inactive call.

CCOc1ccc2nc3cc(N=Nc4ccc(N)nc4N)ccc3c(N)c2c1	STEP inh 66, LMPTP block 72, SUMO1 PPI mod 116
CC(NC(=O)COC(=O)CN1C(=O)c2ccccc2C1=O)c1ccccc1 (stereo unspecified)	none
CN(C)c1nc(N)nc(/C(C#N)=C/C2CC3C=CC2C3)n1 (stereo unspecified)	LMPTP block 67
O=c1/c(=C\c2cccnc2)sc2nc3ccccc3n12	none
COC(=O)c1sc(NC(=S)NC(=O)c2ccccc2F)nc1C	LMPTP block 73
O=C1NC(=O)/C(=C\c2ccc(O)cc2O)S1	Scp-1 inhibitor 53
O=C(Nc1ccc(S(=O)(=O)NCc2ccccc2)cc1)C1CCCCC1	none
O=C(CCn1c(=S)oc2ccccc21)Nc1cccc(F)c1	none
COCCn1c(N)c(C#N)c2nc3ccccc3nc21	none
N#Cc1cc2ccc(N3CCOCC3)cc2cc1C#N	SUMO1 PPI mod 44
COc1ccccc1NCCC(=O)OCC(=O)Nc1ccccc1F	none
CC[n+]1c(/C=C(\C)Nc2ccccc2)sc2ccccc21	Scp-1 inhibitor 79
Cc1cc(C)c2c(N)c(C(=O)Nc3ccc([N+](=O)[O-])cc3)sc2n1	SUMO1 PPI mod 44
CC(=O)Nc1ccc(NC(=O)CSc2ccc(-c3ccc(-n4ccnc4)cc3)nn2)cc1	SUMO1 PPI mod 42
COc1ccc(N2CCc3c(C)nc4c(OC)cc(OC)cc4c32)cc1	none
O=C(N/N=C/c1cccc([N+](=O)[O-])c1)c1cc(-c2ccc3c(c2)OCO3)n[nH]1	SUMO1 PPI mod 73
CCc1ccc(Nc2n[n+](-c3ccccc3)c(-c3c(Cl)cccc3Cl)s2)cc1	LMPTP block 71
Cn1ncc2c(=O)[nH]nnc21	none
COc1ccc(NC(=O)Nc2cc3oc4ccccc4c3cc2OC)cc1	SUMO1 PPI mod 59
CCCCCCCCCCCCCCCCCCNc1ccn(C2OC(COP(=O)(O)OCC3OC(n4cc(F)c(=O)[nH]c4=O)CC3O)C(O)C2O)c(=O)n1 (stereo unspecified)	DNMT1 block 80
Cc1cc(Nc2ccccc2)n(CCO)n1	none
C/C(=N\NC(=O)c1ccccc1N)c1ccc(NC(=O)Cc2ccccc2)cc1	none
COc1ccccc1C(=O)N/N=C(\C)c1ccc(NC(=O)Cc2ccccc2)cc1	SUMO1 PPI mod 44
CS/C(Nc1cc(Cl)ccc1Cl)=C(/C#N)C(=O)c1ccco1	none
Cc1ccc(C)n1-c1sccc1C(=O)O	STEP inh 75, SUMO1 PPI mod 66, DNMT1 block 107, Scp-1 inhibitor 80
CC(=O)c1cccn1S(=O)(=O)c1ccccc1	none
COC(=O)c1sccc1NC(=O)c1ccc(C(C)C)cc1	none
Cc1ccccc1NC(=O)c1cc[n+]([O-])cc1	none
Cc1ccc(C(=O)OCN2C(=O)c3ccccc3C2=O)o1	none
Cc1c(C(=O)Nc2nc(-c3ccccn3)cs2)oc2ccccc12	STEP inh 77, Rpn11 inh 42
CN(c1cccc(NC(=O)c2ccc(C(C)(C)C)cc2)c1)S(C)(=O)=O	SUMO1 PPI mod 44
CC(=S)/C=C1\Sc2ccccc2N1C	none
CC(C)Oc1ccc(-c2nc(NCC3CCCO3)c3ccccc3n2)cc1 (stereo unspecified)	LMPTP block 51
CCc1ccc(Nc2n[n+](-c3ccccc3)c(-c3ccc(N(CC)CC)cc3)s2)cc1	DNMT1 block 68 (not shown: Rpn11 inh)
O=C(O)C1Nc2c(O)cc(Cl)c([N+](=O)[O-])c2C2C=CCC12 (stereo unspecified)	STEP inh 97, LMPTP block 91, SUMO1 PPI mod 104, DNMT1 block 89, Scp-1 inhibitor 62
CCSc1nc(C)nc2sc(C)c(C)c12	SUMO1 PPI mod 79
